Data from ChEMBL document CHEMBL3875206, “Design, synthesis and biological evaluation of 4'-aminochalcone-rivastigmine hybrids as multifunctional agents for the treatment of Alzheimer's disease” (Bioorg Med Chem, 2017).

How the values were obtained:
[1] = biological target: T1, Amine oxidase [flavin-containing] A (Homo sapiens, UniProt P21397); experiment: Inhibition of recombinant human MAO-A expressed in baculovirus infected High 5 insect cells at 10 uM using kynuramine as substrate incubated for 30 mins by spectrofluorometric method relative to control; conditions: 0.5 h
T1 sequence (P21397 whole entry): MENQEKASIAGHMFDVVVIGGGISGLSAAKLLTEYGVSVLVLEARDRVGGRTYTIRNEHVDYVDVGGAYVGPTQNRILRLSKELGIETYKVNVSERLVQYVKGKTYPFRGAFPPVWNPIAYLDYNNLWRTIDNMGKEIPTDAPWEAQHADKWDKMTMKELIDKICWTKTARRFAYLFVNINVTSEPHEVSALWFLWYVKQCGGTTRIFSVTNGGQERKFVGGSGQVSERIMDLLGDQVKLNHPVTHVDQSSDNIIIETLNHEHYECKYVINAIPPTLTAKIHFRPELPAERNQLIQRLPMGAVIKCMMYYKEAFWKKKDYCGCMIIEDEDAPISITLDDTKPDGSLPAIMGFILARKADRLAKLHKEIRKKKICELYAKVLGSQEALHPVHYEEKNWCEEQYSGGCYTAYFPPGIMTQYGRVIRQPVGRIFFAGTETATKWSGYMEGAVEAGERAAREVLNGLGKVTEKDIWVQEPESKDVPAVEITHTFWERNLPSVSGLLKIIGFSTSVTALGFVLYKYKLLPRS
How it was run: (§1)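 Recombinant human MAO-A or MAO-B (7.5 µg/mL) with kynuramine substrate in 100 mM potassium phosphate pH 7.4 (KCl-isotonic), <4% DMSO, 30 min at 37 °C. Stopped with 2 N NaOH. 4-Hydroxyquinoline was measured fluorometrically (ex 310/em 400 nm) against a calibration curve. Single-point inhibition at 10 µM. IC50 from six-concentration sigmoidal curves, triplicate. SI = IC50(MAO-A)/IC50(MAO-B).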

[2] = biological target: T2, Amine oxidase [flavin-containing] B (Homo sapiens, UniProt P27338); experiment: Inhibition of recombinant human MAO-B expressed in baculovirus infected High 5 insect cells using kynuramine as substrate incubated for 30 mins by spectrofluorometric method; format: cell-based
T2 sequence (P27338 whole entry): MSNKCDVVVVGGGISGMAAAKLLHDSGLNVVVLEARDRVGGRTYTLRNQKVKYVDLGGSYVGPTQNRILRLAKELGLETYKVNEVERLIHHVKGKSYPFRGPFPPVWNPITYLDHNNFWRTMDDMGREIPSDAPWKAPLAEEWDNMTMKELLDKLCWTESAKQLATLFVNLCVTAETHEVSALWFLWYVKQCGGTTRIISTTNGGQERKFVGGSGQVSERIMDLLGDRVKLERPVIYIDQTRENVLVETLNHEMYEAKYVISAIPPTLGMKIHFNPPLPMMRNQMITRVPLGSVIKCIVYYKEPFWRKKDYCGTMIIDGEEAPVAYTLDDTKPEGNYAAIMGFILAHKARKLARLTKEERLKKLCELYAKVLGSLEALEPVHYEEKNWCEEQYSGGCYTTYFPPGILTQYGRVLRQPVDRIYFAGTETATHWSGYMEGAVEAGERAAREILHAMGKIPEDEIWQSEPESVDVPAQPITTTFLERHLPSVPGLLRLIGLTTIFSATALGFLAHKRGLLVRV

[3] = Inhibition of rat serum BuChE at 50 uM using butyrylthiocholine iodide as substrate incubated for 15 mins by Ellman's method relative to control; conditions: 0.25 h
How it was run: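 Ellman method with 25% rat serum as BuChE source, butyrylthiocholine iodide 1 mmol/L, phosphate buffer pH 7.4, absorbance at 405 nm. Compounds tested at 50 µM. […] Triplicate wells.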

[4] = biological target: Amyloid-beta precursor protein (Homo sapiens) (UniProt P05067); experiment: Inhibition of self-induced aggregation of amyloid beta (1-42) (unknown origin) at 25 uM after 24 hrs by thioflavin T fluorescence-based fluorimetric method relative to control
How it was run: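 Aβ1-42 was pretreated in HFIP, dried and stocked in DMSO. Aβ1-42 (25 µM final) was incubated with compound (25 µM final) in 50 mM phosphate buffer pH 7.4 at 37 °C for 24 h. 5 µM ThT in 50 mM glycine-NaOH pH 8.5 was then added. Fluorescence was read at ex 446/em 490 nm. Inhibition = (1−IFi/IFc)×100 after background subtraction, in triplicate.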

[5] = Antioxidant activity assessed as trolox equivalents of AAPH radical scavenging activity at 5 uM preincubated for 15 mins followed by AAPH addition measured every 60 sec for 90 mins by ORAC-FL assay; format: functional
How it was run: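 Peroxyl radicals generated by AAPH (12 mM final) at 37 °C in phosphate buffer pH 7.4 with fluorescein (150 nM final). Sample and fluorescein were preincubated 15 min before AAPH addition. Fluorescence (ex 485/em 535 nm) was read every 60 s for 90 min.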

Acetylcholinesterase = Acetylcholinesterase (Electrophorus electricus, UniProt O42275); experiment: Inhibition of electric eel AChE using acetylthiocholine iodide as substrate incubated for 15 mins by Ellman's method
How it was run: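 Ellman spectrophotometric assay: electric eel AChE 0.05 U/mL final, acetylthiocholine iodide 1 mmol/L, phosphate buffer pH 8.0, range of compound concentrations.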

[6] = Inhibition of Cu2+-mediated aggregation of amyloid beta (1-42) (unknown origin) at 25 uM after 24 hrs by thioflavin T fluorescence-based fluorimetric method relative to control; format: functional
How it was run: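 HFIP-pretreated Aβ1-42 (25 µM) was incubated with Cu2+ (25 µM), with or without compound (25 µM final), in 20 mM HEPES/150 mM NaCl pH 6.6 at 37 °C for 24 h. 5 µM ThT in 50 mM glycine-NaOH pH 8.5 was then added. Fluorescence was read at ex 446/em 490 nm. Percent inhibition was taken versus no-inhibitor control after background subtraction, in triplicate.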

[7] = biological target: T2, Amine oxidase [flavin-containing] B; experiment: Inhibition of recombinant human MAO-B expressed in baculovirus infected High 5 insect cells 10 uM using kynuramine as substrate incubated for 30 mins by spectrofluorometric method relative to control; conditions: 0.5 h; how it was run: as §1

Amyloid-beta precursor protein (Homo sapiens), sequence (P05067 whole entry): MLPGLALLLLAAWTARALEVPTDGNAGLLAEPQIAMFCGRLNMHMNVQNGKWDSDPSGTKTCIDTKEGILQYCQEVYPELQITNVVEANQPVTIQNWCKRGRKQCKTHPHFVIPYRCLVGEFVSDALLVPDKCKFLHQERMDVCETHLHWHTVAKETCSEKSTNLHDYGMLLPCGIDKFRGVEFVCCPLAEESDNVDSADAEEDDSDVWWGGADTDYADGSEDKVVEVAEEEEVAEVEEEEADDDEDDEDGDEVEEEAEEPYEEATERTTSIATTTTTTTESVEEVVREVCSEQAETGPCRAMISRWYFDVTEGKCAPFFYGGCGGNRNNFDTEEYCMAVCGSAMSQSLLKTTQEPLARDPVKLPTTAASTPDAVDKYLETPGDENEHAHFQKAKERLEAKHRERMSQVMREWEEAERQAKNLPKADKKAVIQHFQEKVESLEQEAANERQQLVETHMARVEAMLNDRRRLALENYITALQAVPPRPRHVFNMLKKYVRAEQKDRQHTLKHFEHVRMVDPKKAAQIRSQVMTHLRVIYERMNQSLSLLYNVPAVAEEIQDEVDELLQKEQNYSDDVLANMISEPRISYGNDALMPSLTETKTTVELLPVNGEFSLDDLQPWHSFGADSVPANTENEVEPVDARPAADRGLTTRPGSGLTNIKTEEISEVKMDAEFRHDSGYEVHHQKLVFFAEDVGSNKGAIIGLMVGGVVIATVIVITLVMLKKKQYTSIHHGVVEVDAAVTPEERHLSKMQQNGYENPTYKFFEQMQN
Acetylcholinesterase, sequence (O42275 whole entry): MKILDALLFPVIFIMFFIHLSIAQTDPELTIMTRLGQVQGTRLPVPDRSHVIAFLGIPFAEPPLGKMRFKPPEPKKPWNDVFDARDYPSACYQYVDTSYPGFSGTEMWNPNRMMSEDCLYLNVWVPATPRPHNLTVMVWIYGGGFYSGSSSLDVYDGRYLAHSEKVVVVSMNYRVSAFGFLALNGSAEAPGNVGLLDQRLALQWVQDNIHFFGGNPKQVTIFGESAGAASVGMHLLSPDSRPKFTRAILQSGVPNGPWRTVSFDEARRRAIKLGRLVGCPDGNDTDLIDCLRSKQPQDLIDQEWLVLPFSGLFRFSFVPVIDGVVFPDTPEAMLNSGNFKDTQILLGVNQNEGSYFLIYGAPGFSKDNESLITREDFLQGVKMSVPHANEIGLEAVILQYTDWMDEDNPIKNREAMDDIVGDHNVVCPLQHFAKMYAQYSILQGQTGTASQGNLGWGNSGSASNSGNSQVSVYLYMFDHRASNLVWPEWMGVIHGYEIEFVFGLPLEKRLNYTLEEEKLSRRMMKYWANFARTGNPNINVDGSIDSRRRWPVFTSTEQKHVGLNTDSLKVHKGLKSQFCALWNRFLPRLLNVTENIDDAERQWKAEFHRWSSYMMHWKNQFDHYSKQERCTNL

| Compound | inhibition at 10 µM [1] | IC50 [2] | inhibition (INH) [3] | inhibition [4] | Activity [5] | IC50 (Acetylcholinesterase) | inhibition [6] | inhibition at 10 µM [7] |
| --- | --- | --- | --- | --- | --- | --- | --- | --- |
| O=C(/C=C/c1ccc(N2CCCC2)cc1)c1ccc(OC(=O)N2CCCC2)cc1O | 15.2% | 0.71 µM | < 10% | 44.4% | 0.35 µMequiv/µM | 14.1 µM | 48.9% | – |
| CN(C)c1ccc(/C=C/C(=O)c2ccc(OC(=O)N3CCCC3)cc2OC(=O)N2CCCC2)cc1 | 25.2% | – | < 10% | 48% | 2.45 µMequiv/µM | 30 µM | 26.3% | 34.6% |
| CCN1CCN(C(=O)Oc2ccc(C(=O)/C=C/c3ccc(N(C)C)cc3)c(O)c2)CC1 | 42.5% | – | < 10% | 83.2% | 2.54 µMequiv/µM | 8.62 µM | 89.2% | 30% |
| CN1CCN(C(=O)Oc2ccc(C(=O)/C=C/c3ccc(N(C)C)cc3)c(O)c2)CC1 | 49.5% | – | < 10% | 87.9% | 2.08 µMequiv/µM | 11.9 µM | 75.5% | 25.1% |
| CN(C)c1ccc(/C=C/C(=O)c2ccc(OC(=O)N3CCN(Cc4ccccc4)CC3)cc2O)cc1 | 42.1% | – | < 10% | 89.4% | 3.51 µMequiv/µM | 21.4 µM | 94.2% | 41.6% |
| CCN(CC)c1ccc(/C=C/C(=O)c2ccc(OC(=O)N3CCCC3)cc2O)cc1 | 21% | 6.7 µM | < 10% | 67.8% | 1.02 µMequiv/µM | 11.7 µM | 67.1% | – |
| CN(C)c1ccc(/C=C/C(=O)c2ccc(OC(=O)N3CCCCC3)cc2OC(=O)N2CCCCC2)cc1 | 17% | – | < 10% | 38% | 2.41 µMequiv/µM | 32.4 µM | 23.8% | 30.1% |
| CCN(CC)C(=O)Oc1ccc(C(=O)/C=C/c2ccc(N(C)C)cc2)c(O)c1 | 24.4% | 3.5 µM | < 10% | 76.7% | 2.2 µMequiv/µM | 17.2 µM | 49% | – |
| O=C(/C=C/c1ccc(N2CCCCC2)cc1)c1ccc(OC(=O)N2CCCC2)cc1O | 19.6% | 0.78 µM | < 10% | 57.2% | 1.2 µMequiv/µM | 10.6 µM | 59.8% | – |
| CN(C)c1ccc(/C=C/C(=O)c2ccc(OC(=O)N3CCOCC3)cc2OC(=O)N2CCOCC2)cc1 | 15% | – | < 10% | 33.3% | 1.85 µMequiv/µM | 58 µM | 41.4% | 40.2% |
| CN(C)c1ccc(/C=C/C(=O)c2ccc(OC(=O)N3CCCCC3)cc2O)cc1 | 27.8% | – | < 10% | 70.2% | 2.51 µMequiv/µM | 6.9 µM | 73.9% | 31.1% |
| CN(C)C(=O)Oc1ccc(C(=O)/C=C/c2ccc(N(C)C)cc2)c(OC(=O)N(C)C)c1 | 34.6% | – | < 10% | 34.7% | 2.16 µMequiv/µM | > 100 µM | 56.2% | 5.1% |
| COc1cc(/C=C/C(=O)CC(=O)/C=C/c2ccc(O)c(OC)c2)ccc1O | – | – | – | – | – | – | 67.2% | – |
| CN(C)c1ccc(/C=C/C(=O)c2ccc(OC(=O)N3CCOCC3)cc2O)cc1 | 34.6% | – | < 10% | 83.6% | 2.04 µMequiv/µM | 8.01 µM | 79.7% | 42.3% |
